Reference: PMC3270411 (Chemistry & biology, 2012)
pIC50: −log10 of the molar value. Values belong to the compound of their own block, whether it stands above or below them.

Columns and labels:
[1] = test system: c-Jun phosphorylation (pSer73) in HeLa cells; test: LanthaScreen TR-FRET c-Jun phosphorylation assay in HeLa cells; type: cell-based; settings: read-out: p-c-Jun EC50 (nM) Hela; Hela cells, TNF-α stimulation, TR-FRET
In short: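 HeLa cells stably expressing GFP-c-Jun(1–79), 10,000/well in Opti-MEM with 0.5% charcoal/dextran-treated FBS, 25 mM Hepes pH 7.3, no phenol red; overnight. Pretreated 90 min with compound, then 30 min with 5 ng/ml TNF-α. Lysed in buffer containing 2 nM terbium anti-c-Jun pSer73 antibody; 60 min equilibration at room temperature. TR-FRET: excitation 340 nm, ratio Em 520/Em 490.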

[2] = test system: c-Jun phosphorylation (phospho Ser73) in A375 cells; type: cell-based; settings: read-out: p-c-Jun EC50 (nM) A375; A375 cells, anisomycin stimulation, microscopy
[3] = test system: c-Jun phosphorylation in HeLa and A375 cells; test: cellular c-Jun phosphorylation, statements for both assay formats; type: cell-based; settings: tested in parallel in HeLa and A375 formats
JNK1/2/3 [4] = test: KinomeScan 400-kinase panel profiling; type: binding; settings: 10 μM
JNK1/2/3 [5] = test: Z'-lyte JNK kinase assays, statements for JNK1/2/3 together; type: biochemical
MAPK8 (JNK1) = MAPK8 (JNK1) (Homo sapiens, UniProt P45983); test: Z'-lyte JNK1 kinase assay; type: biochemical; settings: relative to JNK-IN-2
JNK1 = JNK1 (Homo sapiens, UniProt P45983); test: intact protein and peptide mass spectrometry of inhibitor-labeled JNK1; type: binding; settings: recombinant JNK1, 5-fold excess of compound; Cys 116
JNK = test: pulse-chase ATP-biotin binding kinetics assay in A375 cells; type: cell-based; settings: 1μM compound, protection from ATP-biotin labeling
In short: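 A375 cells treated with 1 μM test compound for 1–5 h, then washed three times in PBS. Lysed in NP-40/CHAPS buffer for 30 min at 4°C, cleared, and gel-filtered into HEPES kinase buffer (about 5–15 mg/ml protein). Lysate labelled with 5 μM ATP-biotin probe for 1 h, reduced with DTT, alkylated with iodoacetamide, and pulled down on streptavidin for 2 h. Read-out: SDS-PAGE and JNK immunoblot.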

JNK3 = JNK3 (Homo sapiens, UniProt P53779); test: in vitro covalent binding kinetics with purified JNK3; settings: 27 molar excess of compound
In short: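 Purified JNK3 incubated with 1 μM test compound for varying times, then ATP-biotin probe 5 μM for 10 min. Protein denatured with an equal volume of 8 M urea and gel-filtered. Biotinylated protein captured on streptavidin beads for 2 h, washed, boiled 10 min at 95°C, run on SDS-PAGE and immunoblotted for JNK.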

Chain of JNK1 (P45983 26-321 limits assumed): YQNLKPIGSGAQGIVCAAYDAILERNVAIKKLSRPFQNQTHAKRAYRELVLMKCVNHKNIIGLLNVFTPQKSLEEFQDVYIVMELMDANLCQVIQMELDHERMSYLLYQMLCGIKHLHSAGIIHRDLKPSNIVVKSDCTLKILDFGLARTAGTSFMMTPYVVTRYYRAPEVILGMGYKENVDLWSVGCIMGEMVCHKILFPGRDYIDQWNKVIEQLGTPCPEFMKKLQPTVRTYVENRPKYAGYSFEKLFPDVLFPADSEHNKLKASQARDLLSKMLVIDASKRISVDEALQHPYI
Chain of MAPK8 (JNK1) (P45983 whole entry): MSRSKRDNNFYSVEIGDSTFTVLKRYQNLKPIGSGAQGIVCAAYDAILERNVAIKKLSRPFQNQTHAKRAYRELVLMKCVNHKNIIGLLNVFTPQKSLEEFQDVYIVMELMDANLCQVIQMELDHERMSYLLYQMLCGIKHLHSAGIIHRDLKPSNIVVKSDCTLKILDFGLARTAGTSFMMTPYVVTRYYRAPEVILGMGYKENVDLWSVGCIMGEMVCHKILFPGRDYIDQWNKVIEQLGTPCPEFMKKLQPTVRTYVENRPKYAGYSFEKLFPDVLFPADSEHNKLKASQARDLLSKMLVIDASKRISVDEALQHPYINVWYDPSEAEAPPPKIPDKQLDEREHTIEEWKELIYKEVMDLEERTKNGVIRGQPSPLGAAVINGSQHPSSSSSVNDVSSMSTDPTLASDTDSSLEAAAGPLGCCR
Chain of JNK3 (P53779 whole entry): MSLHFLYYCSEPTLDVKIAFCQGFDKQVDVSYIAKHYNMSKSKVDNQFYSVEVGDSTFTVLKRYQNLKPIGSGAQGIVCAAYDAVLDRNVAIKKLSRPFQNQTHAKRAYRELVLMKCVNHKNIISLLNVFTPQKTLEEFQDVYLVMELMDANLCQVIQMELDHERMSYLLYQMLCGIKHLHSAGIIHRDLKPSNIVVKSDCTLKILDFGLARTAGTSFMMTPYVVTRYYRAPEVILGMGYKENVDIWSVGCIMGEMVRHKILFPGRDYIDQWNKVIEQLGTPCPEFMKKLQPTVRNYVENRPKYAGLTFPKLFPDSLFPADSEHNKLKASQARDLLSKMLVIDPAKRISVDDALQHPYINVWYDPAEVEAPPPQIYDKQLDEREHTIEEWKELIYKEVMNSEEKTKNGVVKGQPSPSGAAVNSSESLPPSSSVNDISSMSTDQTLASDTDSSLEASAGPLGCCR

- EC50 [1]: 2020 nM
- EC50 [2]: 2400 nM
- IC50s for inhibition of c-Jun phosphorylation in both assay formats [3]: micromolar range
Structure (SMILES): N#CC(c1ccnc(NCCc2cccnc2)n1)c1nc2ccccc2s1 (stereo not drawn) [AS601245, reference compound]

Structure (SMILES): Cc1ccc(NC(=O)c2ccc(NC(=O)/C=C/CN(C)C)cc2)cc1Nc1nccc(-c2cccnc2)n1 [JNK-IN-1]
- binding to JNK1/2/3 in kinase selectivity profiling (JNK1/2/3 [4]): significant binding
- IC50 for inhibition of JNK kinase activity (JNK1/2/3 [5]; Z'-lyte assay format): single digit micromolar

- fold increase in biochemical IC50 against JNK1 (MAPK8 (JNK1)): 3 fold
Structure (SMILES): CN(C)C/C=C/C(=O)NCc1ccc(C(=O)Nc2cccc(Nc3nccc(-c4cccnc4)n3)c2)cc1 [JNK-IN-4]

- EC50 [1]: 173 nM
- EC50 [2]: 141 nM
Structure (SMILES): Cc1ccc(C(=O)Nc2ccc(Nc3nccc(-c4cccnc4)n3)cc2)cc1NC(=O)/C=C/CN(C)C [JNK-IN-10]

- EC50 [1]: 704 nM
- EC50 [2]: 2400 nM
- covalent modification of JNK1 (mass spectrometry) (JNK1): covalent addition of one molecule
- pIC50 (JNK1/2/3 [5]; read-out: IC50 for inhibition of JNK kinase activity, Z'-lyte assay format): ~6.00
Structure (SMILES): CN(C)C/C=C/C(=O)Nc1ccc(C(=O)Nc2cccc(Nc3nccc(-c4cccnc4)n3)c2)cc1 [JNK-IN-2]

Structure (SMILES): C=CC(=O)Nc1cccc(C(=O)Nc2ccc(Nc3nccc(-c4cccnc4)n3)cc2)c1 [JNK-IN-5]
- EC50 [1]: 118 nM
- EC50 [2]: 32 nM
- incubation time required to modify JNK to background levels (JNK): Three
- time to completely label JNK3 (JNK3): 45 min
- fold lower IC50 against JNK1, 2 and 3 (JNK1/2/3 [5]; compared with JNK-IN-2): 500 fold

- IC50s for inhibition of c-Jun phosphorylation in both assay formats [3]: micromolar range
Structure (SMILES): Oc1c2ccccc2c2c3c(cccc13)N=N2 [SP-600125]
